According to ChEMBL document CHEMBL1255334:
Activity calls are given as the source filed them. The rule behind the calls is not given here.

Columns and labels:
Type in all cases: functional, organism-based
[1] = system: Mycobacterium tuberculosis; test: (§1) Antibacterial activity against Mycobacterium tuberculosis containing wild type PZase assessed as at 100 mg/liter
Summary of the method: (§2)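 Clinical M. tuberculosis isolates first grown on Löwenstein-Jensen medium 3 to 4 weeks at 37°C. Radiometric BACTEC 460 test in acidified PZA test medium. Inoculum: ~McFarland 1 suspension grown in 12B medium until growth index (GI) >300. Paired vials per strain: drug-free control and PZA 100 mg/liter. Read when control GI reached 200. Resistant if PZA-vial GI >11% of control GI, susceptible if <9%.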

[2] = system: Mycobacterium tuberculosis; test: Antibacterial activity against Mycobacterium tuberculosis containing pncA gene with C deletion at nt 99 assessed as at 100 mg/liter; summary of the method: as §2
[3] = system: Mycobacterium tuberculosis; test: as §1; summary of the method: as §2; remark: listed apart in the source

For NC(=O)c1cnccn1, the Activity [1] was “Active”, the Activity [2] was “inactive” and the Activity [3] was “inactive”.
